High-throughput results as filed in PubChem.
A selection: hits, their analogues and other compounds. The true share with any hit is near 2.9%.
NRP1-CendR mod: modulators of CendR peptide binding to human neuropilin-1 | AID 602438 | actives 0.85% (n = 360,000) | O14786 | FAM-RPARPAR peptide binding to NRP-1, fluorescence polarization | inhibition, % at 25 µM;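 active means inhibition or corrected inhibition above about 18%, plus a signal ratio from 0.5 to 1.5, limit read from the data, passing the limit was not always enough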
Target sequence (O14786 whole entry, looked up): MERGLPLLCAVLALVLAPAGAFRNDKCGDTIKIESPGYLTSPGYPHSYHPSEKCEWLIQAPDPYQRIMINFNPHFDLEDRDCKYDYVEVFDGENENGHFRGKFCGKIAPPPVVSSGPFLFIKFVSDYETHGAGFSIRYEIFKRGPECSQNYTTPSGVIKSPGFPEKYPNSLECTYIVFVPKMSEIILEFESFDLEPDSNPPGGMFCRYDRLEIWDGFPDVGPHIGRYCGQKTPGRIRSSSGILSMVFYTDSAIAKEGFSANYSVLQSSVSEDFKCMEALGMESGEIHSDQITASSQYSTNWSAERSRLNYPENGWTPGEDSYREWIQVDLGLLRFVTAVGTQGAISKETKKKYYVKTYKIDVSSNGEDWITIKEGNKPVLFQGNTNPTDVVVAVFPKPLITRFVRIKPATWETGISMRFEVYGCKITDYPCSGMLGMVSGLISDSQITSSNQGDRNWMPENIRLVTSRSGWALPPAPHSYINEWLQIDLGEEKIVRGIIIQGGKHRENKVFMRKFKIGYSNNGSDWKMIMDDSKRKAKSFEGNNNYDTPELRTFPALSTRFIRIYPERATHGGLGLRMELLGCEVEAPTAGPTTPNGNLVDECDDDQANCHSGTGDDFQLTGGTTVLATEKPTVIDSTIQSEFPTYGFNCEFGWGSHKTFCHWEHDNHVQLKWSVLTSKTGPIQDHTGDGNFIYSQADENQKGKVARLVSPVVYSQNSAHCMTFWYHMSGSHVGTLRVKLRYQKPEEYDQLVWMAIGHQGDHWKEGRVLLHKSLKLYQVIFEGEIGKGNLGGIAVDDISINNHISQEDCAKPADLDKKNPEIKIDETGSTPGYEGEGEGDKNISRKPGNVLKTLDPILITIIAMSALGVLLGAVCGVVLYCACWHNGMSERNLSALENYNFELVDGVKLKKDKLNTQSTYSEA
Arr AP2 block: human beta-arrestin and AP2 interaction inhibition | inhibition, % at 10 µM | actives 0.31% (n = 340,000) | FITC-arrestin peptide / GST-AP2 beads, flow cytometry; AP2 beta2 appendage carries R879A mutation;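 active means inhibition above a set limit, near 3 SD of compounds lacking own fluorescence, cut at about 54% in these data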;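 further: plate controls were DMSO wells for no effect and 5 µM unlabelled arrestin peptide for full effect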
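Material – GST-tagged AP2 beta2-adaptin appendage (R879A) on 4 µm glutathione beads · Probe or stimulus – fluorescein-tagged arrestin peptide at 50 nM final · Timing – 12 min plus 1 h, RT · Detection – bead flow cytometry, FITC channel · Read-out basis – inhibition as reduced fluorescein signal on beads, percent · Medium – PBS plus Tween 20 (0.05%) and BSA (0.1%)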
ADAM10 inh: inhibits human ADAM10. recombinant ADAM10, EDANS/DABCYL FRET peptide cleavage, 3 h. actives 0.62% (n = 370,000). O14672. inhibition, % at 7 µM;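 active means inhibition above a per-campaign cutoff equal to the mean of compounds falling between control-based bounds plus 3 SD, cut at about 20% in these data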;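 further: 0% = DMSO wells while the 100% control is not disclosed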
CaV13 FRET inh: Primary screen for inhibitors of IQ motif and Ca2+-dependent inactivation inhibitor domain binding in CACNA1D, Förster resonance energy transfer in living cells, … | AID 743397 | HEK cells, CFP/YFP FRET ICDI-IQ, plate reader, 10 min; percent FRET-ratio fall versus neutral wells | actives 0.098% (n = 340,000) | inhibition, % at 12.3 µM;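 active means mean replicate inhibition of at least 30% and at least 1% of replicates passing that level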;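 further: 0% = median of the neutral control wells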
ADAM17 inh: ADAM17 inhibition, QFRET primary screen; AID 720648; inhibition, % at 6.95 µM; P78536; actives 0.83% (n = 370,000); recombinant ADAM17, EDANS/DABCYL FRET peptide cleavage;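 active means inhibition above the mean of compounds lying between control limits plus 3 SD, set per campaign, cut at about 8.5% in these data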;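 further: 0% = DMSO-only wells as the low control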
FAS-TE inh: blocks the thioesterase domain of human fatty acid synthase; recombinant FAS-TE, OMFH fluorogenic substrate, fluorescence endpoint; inhibition, % at 15 µM; actives 0.67% (n = 360,000);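 active means compounds whose normalised, plate-corrected inhibition of enzyme fluorescence in the single-dose primary screen is 50% or more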;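 further: 0% = DMSO with enzyme and 100% = substrate without enzyme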
ADAM10 confirm: human ADAM10 inhibition, confirmation; inhibition, % at 6.95 µM; ADAM10 QFRET peptide cleavage, EDANS fluorescence; shares compounds with ADAM10 inh; AID 743208; actives 1% (n = 2,100);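 active means inhibition above about 20% chosen separately for each screening run, limit read from the data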;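 further: 0% = DMSO wells and 100% = marimastat wells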
ADAM17 ctr: counter-screen for ADAM10 exosite inhibitors: inhibitors of human ADAM17; ADAM17 QFRET peptide cleavage, EDANS fluorescence; actives 0.5% (n = 2,100); shares compounds with ADAM10 inh; AID 743214; inhibition, % at 6.95 µM;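 active means mean triplicate inhibition above the solvent-only control wells' mean plus 3 SD, cut at about 12% in these data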;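 further: 0% = DMSO wells and 100% = marimastat wells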
ADAM10 ctr: ADAM10 inhibition, counter-screen for ADAM17 exosite hits; shares compounds with ADAM17 inh; recombinant ADAM10, EDANS/DABCYL FRET peptide cleavage, 3 h; inhibition, % at 6.95 µM; actives 47% (n = 2,900); AID 743256;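 active means mean inhibition over the triplicate runs exceeds the activity threshold set in the earlier primary screen, cut at about 20% in these data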;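 further: 0% = DMSO wells and 100% = marimastat wells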
ADAM17 confirm: human ADAM17 inhibition, confirmation | shares compounds with ADAM17 inh | recombinant ADAM17, EDANS/DABCYL QFRET peptide cleavage | inhibition, % at 6.95 µM | actives 65% (n = 2,900) | AID 743257;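 active means mean inhibition across replicates above the hit cutoff set in the primary screen, cut at about 8.5% in these data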;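 further: 0% = DMSO wells and 100% = marimastat wells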
Active calls of the source: *; / = no result given.

SMILES	NRP1-CendR mod	Arr AP2 block	ADAM10 inh	CaV13 FRET inh	ADAM17 inh	FAS-TE inh	ADAM10 confirm	ADAM17 ctr	ADAM10 ctr	ADAM17 confirm
Nc1nc(Nc2ccccc2)nc(NCc2ccco2)c1[N+](=O)[O-]	10.3	40.4	21.5*	-12.8	9.7*	24.4	2.2	0.8	35.7*	19.4*
O=C(C1CCC1)n1ccc2ccc(-c3ccc4ccn(Cc5ccccc5)c4c3)cc21	/	/	0.2	/	-0.8	/	/	/	/	/
c1ccc(-c2nnc3n2-c2ccccc2SC3)cc1	5.4	-8.2	-1.1	5.9	-0.1	0.4	/	/	/	/
COC(=O)C[C@@H]1C=C[C@H](NC(=O)Cc2ccccn2)[C@@H](CO)O1	14.1	/	-9.1	-3.3	-0.5	/	/	/	/	/
O=C(CSc1nnc(-c2ccc(Cl)cc2)n1-c1ccccc1)NN=Cc1c[nH]c2ccccc12	/	/	29.5*	/	15.8*	/	8.2	2.3	42.4*	18.1*
C[C@@H](C(=O)Nc1ccc2ccccc2c1)[C@H]1C[C@]1(C)[C@H](NC(=O)OCc1ccccc1)c1ccccc1	-0.3	3.6	7.4	-11.9	3.7	21.6	/	/	/	/
Cc1ccc(-n2c(Cc3cccs3)nnc2SCC(=O)Nc2cccc3ccccc23)cc1	/	/	26.3*	/	10.7*	/	7.6	2.0	16.2	8.1
Cc1ccccc1N=C(NOCc1ccc(Cl)cc1Cl)c1nonc1N	10.5	-6.2	20.3*	-5.2	9.6*	39.4	13.5	3.4	32.8*	23.9*
O=S1(=O)c2ccccc2-c2c(nnn2Cc2ccccc2)CN1C1CC1	/	/	2.8	/	0.2	/	/	/	/	/
COc1ccc(NC(=S)NC(NC(=O)c2ccc(Cl)cc2Cl)C(Cl)(Cl)Cl)c([N+](=O)[O-])c1 (centres undefined)	3.8	26.0	21.9*	-8.1	8.8*	23.7	10.1	2.0	31.1*	17.3*
C[C@@H]1CCCCO[C@@H](CN(C)C(=O)Nc2ccc3c(c2)OCO3)[C@@H](C)CN([C@H](C)CO)C(=O)c2cc(NC(=O)Nc3ccc(C(F)(F)F)cc3)ccc2O1	/	/	21.3*	-4.8	9.8*	/	11.1	2.5	41.9*	21.6*
CCNc1nc(NC(C)C)nc(SCCOC(=O)c2ccccc2)n1	-9.8	3.0	14.5	-4.3	5.3	5.1	/	/	/	/
COc1ccc(Cn2c(C3CC3)nc3ccc(NC(C)=O)cc3c2=O)cc1	0.3	28.6	-7.9	/	-6.2	3.5	/	/	/	/
Cc1[nH]c2ccccc2c1C(=O)C(=O)N1CCN(c2ccccc2Cl)CC1	-8.0	24.8	-3.0	-2.7	-0.4	24.7	/	/	/	/
Nc1ncnc2c1C(c1ccccc1)c1c(ccc3ccccc13)O2 (centres undefined)	-0.9	29.3	3.3	-4.3	0.1	23.7	/	/	/	/
CC1CC(C)CN(c2ccc(-n3cnnn3)cc2[N+](=O)[O-])C1 (centres undefined)	5.3	22.2	1.9	/	1.9	0.2	/	/	/	/
Oc1ccc2ccccc2c1C=Nn1c(-c2n[nH]c3c2CCC3)n[nH]c1=S	/	/	-29.0	/	-4.6	/	/	/	/	/
COc1ccc(OC)c(NC(=O)C2CC(=O)N(c3ccccc3)C2)c1 (centres undefined)	9.4	0.7	-1.6	-4.9	-4.0	-3.6	/	/	/	/
O=C(COCC(=O)Nc1cccc(C(F)(F)F)c1)Nc1cccc(C(F)(F)F)c1	3.0	-0.3	35.2*	-8.7	14.5*	41.2	-0.1	0.3	41.7*	17.4*
C=CC[C@H](CC(=O)N(CCO)Cc1ccccc1)C(=O)N[C@@H](C)COC(=O)[C@@H](CC=C)Cc1ccc(F)cc1	11.5	0.6	-4.2	-9.1	-1.2	-2.1	/	/	/	/
O=C(CN1C(=O)NC(Cc2c[nH]c3ccccc23)C1=O)Nc1cccc(S(=O)(=O)N2CCCCCC2)c1 (centres undefined)	9.5	20.5	21.4*	-4.6	11.0*	4.4	4.0	1.2	28.4*	16.6*
C[C@H](NC(=O)c1nc[nH]c1C(=O)N[C@@H](Cc1ccccc1)C(=O)OC(C)(C)C)C(=O)OCc1ccccc1	9.5	0.3	24.9*	34.6*	10.4*	20.1	8.6	3.5	37.9*	25.0*
CCN(c1ccc(F)cc1)S(=O)(=O)c1cccc2nsnc12	5.8	0.9	4.2	-19.4	-2.3	-6.8	/	/	/	/
C#CCN(C[C@@H]1[C@@H](OC(=O)NCc2ccc(OC)c(OC)c2)[C@@H](OC(=O)NCc2ccc(OC)c(OC)c2)CN(C(=O)OC(C)C)N1C(=O)OC(C)C)S(=O)(=O)c1ccc(C)cc1	0.3	/	26.9*	-5.0	11.2*	20.5	3.6	1.0	43.2*	22.1*
COc1ccc(C(=O)CC(Nc2ccc([N+](=O)[O-])cc2)c2ccc(Cl)cc2)cc1 (centres undefined)	-11.3	6.8	22.0*	-4.9	12.7*	39.5	8.6	3.1	38.3*	17.7*
CCOC(=O)CC[C@H]1CC[C@]2(CCCN(C(=O)c3ccno3)C2)O1	/	/	-2.1	/	-2.1	/	/	/	/	/
